Test results published in ChEMBL document CHEMBL1135527, “Synthesis and evaluation of 2'-substituted 4-(4'-carboxy- or 4'-carboxymethylbenzylidene)-N-acylpiperidines: highly potent and in vivo active steroid 5alpha-reductase type 2 inhibitors” (J Med Chem, 2002).

Tests used:
[1] = target: T1, 3-oxo-5-alpha-steroid 4-dehydrogenase 2 (Rattus norvegicus) (UniProt P31214); assay: (§1) Inhibition of Steroid 5-alpha-reductase type 2 of rat ventral prostate (RVP); parameters: concentration or dose not given beside the values; settings: Prostate gland, concentration not given here
T1 sequence (whole entry): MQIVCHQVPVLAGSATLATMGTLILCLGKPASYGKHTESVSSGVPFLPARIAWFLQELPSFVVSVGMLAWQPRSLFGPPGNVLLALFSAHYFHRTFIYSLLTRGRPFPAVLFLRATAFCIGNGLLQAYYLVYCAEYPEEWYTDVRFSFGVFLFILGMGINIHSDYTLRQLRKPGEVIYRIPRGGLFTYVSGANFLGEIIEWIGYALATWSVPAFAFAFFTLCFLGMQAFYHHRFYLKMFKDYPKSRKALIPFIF
Outline: (§2)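 Type 2 source: rat ventral prostate homogenized in citrate buffer pH 5.5, 105000g pellet. About 250 μg protein incubated 30 min at 37 °C in 40 mM citrate pH 5.5 with 200 μM NADPH, 0.21 μM [1,2-³H]testosterone and 2% DMSO. NaOH stop, ether extraction, radio-HPLC of T/DHT. Result given as % inhibition at 10 μM or IC50, run in duplicate.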

[2] = target: T2, 3-oxo-5-alpha-steroid 4-dehydrogenase 2 (Homo sapiens) (UniProt P31213); assay: Percent of inhibition against Steroid 5-alpha-reductase type 2 of human uM; settings: concentration not given here
T2 sequence (whole entry): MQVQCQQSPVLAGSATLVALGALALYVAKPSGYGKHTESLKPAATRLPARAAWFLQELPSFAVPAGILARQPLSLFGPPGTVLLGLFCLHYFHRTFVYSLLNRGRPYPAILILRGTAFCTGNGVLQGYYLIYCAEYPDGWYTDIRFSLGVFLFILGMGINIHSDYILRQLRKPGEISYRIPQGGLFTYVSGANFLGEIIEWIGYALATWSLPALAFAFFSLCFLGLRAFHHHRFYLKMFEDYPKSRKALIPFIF
Outline: (§3)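 Human BPH prostate 105000g pellet (nuclei, mitochondria, microsomes) prepared in citrate buffer pH 5.5. Incubation of about 125 μg protein for 30 min at 37 °C in 40 mM citrate pH 5.5 with 100 μM NADPH, 0.21 μM [1,2-³H]testosterone and 2% DMSO. Reaction stopped with NaOH, steroids extracted with ether, T/DHT separated by radio-HPLC. Single 10 μM test or IC50; duplicates.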

[3] = target: T3, 3-oxo-5-alpha-steroid 4-dehydrogenase 1 (Rattus norvegicus) (UniProt P24008); assay: Inhibition of Steroid 5-alpha-reductase type I of rat ventral prostate (RVP); format: tissue-based; parameters: concentration or dose not given beside the values; settings: Prostate gland, concentration not given here
T3 sequence (whole entry): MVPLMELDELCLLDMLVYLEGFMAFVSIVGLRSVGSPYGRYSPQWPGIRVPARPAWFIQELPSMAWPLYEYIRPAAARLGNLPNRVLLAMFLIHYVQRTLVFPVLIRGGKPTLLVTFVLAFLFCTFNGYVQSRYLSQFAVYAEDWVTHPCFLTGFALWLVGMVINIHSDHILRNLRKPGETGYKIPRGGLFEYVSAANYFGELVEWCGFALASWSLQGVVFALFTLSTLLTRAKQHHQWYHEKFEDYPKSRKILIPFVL
Outline: (§4)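 Rat ventral prostate 105000g pellet made in 20 mM phosphate pH 6.6 with […] and 1 mM DTT at 0–4 °C. About 250 μg protein incubated 30 min at 37 °C in 40 mM phosphate pH 6.6 with 200 μM NADPH, 0.21 μM [1,2-³H]testosterone and 2% DMSO. Ether extraction, radio-HPLC of T and DHT. % inhibition at 10 μM or IC50; duplicates.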

[4] = target: T4, 3-oxo-5-alpha-steroid 4-dehydrogenase 1 (Homo sapiens) (UniProt P18405); assay: Inhibition of Steroid 5-alpha-reductase type I of human DU 145 prostatic tumor cell line, at 10 uM
T4 sequence (whole entry): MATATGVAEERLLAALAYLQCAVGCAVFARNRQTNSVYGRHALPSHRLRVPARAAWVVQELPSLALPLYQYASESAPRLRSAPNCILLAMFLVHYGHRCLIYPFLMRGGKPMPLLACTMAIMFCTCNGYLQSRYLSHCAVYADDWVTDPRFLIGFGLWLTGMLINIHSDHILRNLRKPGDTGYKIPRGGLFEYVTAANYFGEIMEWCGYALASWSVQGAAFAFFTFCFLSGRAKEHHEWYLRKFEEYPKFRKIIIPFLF
Outline: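 Intact DU145 cells (type 1 source) seeded at 180 000/well and left to adhere overnight. Compound added in DMSO to complete medium, then 6 h at 37 °C in 5% CO2 with [³H]androstenedione, 5 nM. Medium extracted twice with ether, steroids separated by radio-HPLC. Product formed expressed as % of triplicate no-inhibitor controls; screened at 10 μM.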

[5] = target: T5, 3-oxo-5-alpha-steroid 4-dehydrogenase 2 (Homo sapiens, UniProt P31213); assay: Inhibition of Steroid 5-alpha-reductase type 2 from human benign prostatic hyperplasia (BPH) tissue; outline: as §3
T5 sequence (P31213 whole entry): T2 sequence (whole entry)

[6] = target: T6, 3-oxo-5-alpha-steroid 4-dehydrogenase 2 (Rattus norvegicus, UniProt P31214); assay: as §1; format: tissue-based, Prostate gland; outline: as §2
T6 sequence (P31214 whole entry): T1 sequence (whole entry)

[7] = target: T7, 3-oxo-5-alpha-steroid 4-dehydrogenase 1 (Rattus norvegicus, UniProt P24008); assay: Inhibition of Steroid 5-alpha-reductase type I from rat ventral prostate (RVP); format: tissue-based, Prostate gland; outline: as §4
T7 sequence (P24008 whole entry): T3 sequence (whole entry)

[8] = target: T7, 3-oxo-5-alpha-steroid 4-dehydrogenase 1; assay: In vitro inhibitory activity against Steroid 5-alpha-reductase type I of rat ventral prostate (RVP); format: tissue-based, Prostate gland; outline: as §4
[9] = target: T2, 3-oxo-5-alpha-steroid 4-dehydrogenase 2 (Homo sapiens); assay: Percent of inhibition at 10 benign prostatic hyperplasia (BPH) tissue; settings: concentration not given here; outline: as §3
Rattus norvegicus [10] = assay: Mean percentage of inhibition of the T-induced hypertrophic response was calculated according to the equation %inhibition = 100 x (Ct-D)/(Ct-Cc) at a dose 11.8 mg/kg by subcutaneous administration; format: functional; settings: sc
Outline: (§5)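 Male rats castrated at 21 days old by scrotal incision under ether anaesthesia; eight groups of eight. One week later, testosterone propionate 1 mg/kg and test agent or vehicle in oil given once daily for 4 days. Testosterone and test agent were given by separate sc injections, or the test agent was given orally. Test doses 11.3–12.2 mg/kg, 10 times equimolar to finasteride 1 mg/kg.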

Rattus norvegicus [11] = assay: In vivo ventral prostate weights in juvenile castrated rats treated with testosterone propionate (11.3 mg/kg) compound, by subcutaneous administration; format: functional, Prostate gland; outline: as §5
[12] = target: 3-oxo-5-alpha-steroid 4-dehydrogenase 2 (Homo sapiens, UniProt P31213); assay: In vitro inhibitory activity against Steroid 5-alpha-reductase type 2 of human benign prostatic hyperplasia (BPH) tissue; outline: as §3
Rattus norvegicus [13] = assay: In vivo ventral prostate weights in juvenile castrated rats treated with testosterone propionate (11.3 mg/kg) + compound, by subcutaneous administration; format: functional, Prostate gland
Rattus norvegicus [14] = assay: Mean percentage of inhibition of the T-induced hypertrophic response was calculated according to the equation %inhibition = 100 x (Ct-D)/(Ct-Cc) at a dose 1 mg/kg by subcutaneous administration; format: functional; settings: sc; outline: as §5

Row | Structure (SMILES) | inhibition [1] [%] | inhibition [3] [%] | inhibition [4] [%] | IC50 [5] [nM] | IC50 [6] [nM] | IC50 [7] [nM] | also measured
1 | O=C(O)c1ccc(OC2CCN(C(=O)N(c3ccccc3)c3ccccc3)CC2)cc1 | 50 | 53 | 10 |  |  |  | inhibition [2]: 68%
2 | O=C(O)c1ccc(C=C2CCN(C(=O)C(C3CCCCC3)C3CCCCC3)CC2)cc1 [listing 1 of 2 here] |  |  |  | 60 | 80 |  | 
3 | O=C(O)c1ccc(C=C2CCN(C(=O)C(c3ccccc3)c3ccccc3)CC2)c(F)c1 |  |  | 2 | 410 | 1100 | 1100 | 
4 | COc1cc(C(=O)O)ccc1C=C1CCN(C(=O)C23CC4CC(CC(C4)C2)C3)CC1 | 51 | 52 | 10 | 1200 |  |  | 
5 | O=C(O)c1ccc(C=C2CCN(C(=O)C(C3CCCCC3)C3CCCCC3)CC2)c(F)c1 [listing 1 of 2 here] |  |  |  | 11 | 3000 |  | IC50 [8]: 1800 nM
6 | O=C(O)c1ccc(C=C2CCN(C(=O)N(c3ccccc3)c3ccccc3)CC2)cc1 |  |  | 22 | 830 | 690 | 540 | 
7 | O=C(O)Cc1ccc(C=C2CCN(C(=O)C(C3CCCCC3)C3CCCCC3)CC2)c(F)c1 [listing 1 of 2 here] |  |  | 4 |  |  |  | 
8 | O=C(O)c1ccc(C=C2CCN(C(=O)CC(c3ccccc3)c3ccccc3)CC2)cc1 |  |  | 8 | 1100 | 880 | 1600 | 
9 | O=C(O)Cc1ccc(C=C2CCN(C(=O)C(C3CCCCC3)C3CCCCC3)CC2)c(F)c1 [listing 2 of 2 here] |  |  |  | 7 | 38 | 3200 | 
10 | CC(C)(C)OC(=O)N1CCC(Oc2ccc(C(=O)O)cc2)CC1 | 12 | 4 | 2 |  |  |  | inhibition [9]: 7.8%
11 | O=C(O)c1ccc(C=C2CCN(C(=O)C(c3ccccc3)c3ccccc3)CC2)cc1 |  |  | 26 | 530 | 370 | 3400 | 
12 | CCC(=O)O[C@H]1CC[C@H]2[C@@H]3CCC4=CC(=O)CC[C@]4(C)[C@H]3CC[C@]12C.O=C(O)c1ccc(C=C2CCN(C(=O)C(C3CCCCC3)C3CCCCC3)CC2)c(F)c1 |  |  |  |  |  |  | inhibition in vivo at 11.8 mg/kg (Rattus norvegicus [10]): 47%; Weight (Rattus norvegicus [11]): 28.6 (mg of prostate) (100g of body weight)-1
13 | O=C(O)c1ccc(C=C2CCN(C(=O)C34CC5CC(CC(C5)C3)C4)CC2)c(F)c1 |  |  | 20 | 210 | 3500 | 2700 | 
14 | O=C(O)Cc1ccc(C=C2CCN(C(=O)C(C3CCCCC3)C3CCCCC3)CC2)cc1 | 56 | 66 | 6 | 6 |  |  | 
15 | O=C(O)c1cccc(C=C2CCN(C(=O)C(c3ccccc3)c3ccccc3)CC2)c1 | 43 | 49 | 6 |  |  |  | inhibition [9]: 57%
16 | O=C(O)c1ccc(OC2CCN(C(=O)C34CC5CC(CC(C5)C3)C4)CC2)cc1 | 21 | 18 | 7 | 430 |  |  | 
17 | O=C(O)c1ccc(C=C2CCN(C(=O)C34CC5CC(CC(C5)C3)C4)CC2)cc1 |  |  | 44 | 260 | 2500 | 5600 | 
18 | COc1cc(C(=O)O)ccc1C=C1CCN(C(=O)C(C2CCCCC2)C2CCCCC2)CC1 | 43 | 55 | 5 | 130 |  |  | 
19 | O=C(O)Cc1ccc(C=C2CCN(C(=O)C(c3ccccc3)c3ccccc3)CC2)cc1 | 63 |  |  |  |  | 4500 | IC50 [12]: 75 nM
20 | O=C(O)c1ccc(C=C2CCN(C(=O)C(C3CCCCC3)C3CCCCC3)CC2)cc1 [listing 2 of 2 here] |  | 51 | 46 |  |  |  | 
21 | COc1cc(C(=O)O)ccc1C=C1CCN(C(=O)C(c2ccccc2)c2ccccc2)CC1 |  |  | 8 | 3500 | 940 | 1900 | 
22 | O=C(O)c1ccc(OC2CCN(C(=O)C(c3ccccc3)c3ccccc3)CC2)cc1 | 58 | 62 |  |  |  |  | IC50 [12]: 1300 nM
23 | O=C(O)c1ccc(C=C2CCN(C(=O)C(C3CCCCC3)C3CCCCC3)CC2)c(F)c1 [listing 2 of 2 here] |  |  | 12 |  |  |  | 
24 | O=C(O)c1cccc(C=C2CCN(C(=O)C(C3CCCCC3)C3CCCCC3)CC2)c1 | 25 | 35 |  |  |  |  | IC50 [12]: 700 nM
25 | CC(C)(C)NC(=O)C1CC[C@@]2(C)[C@@H]3CC[C@H]4NC(=O)C=C[C@]4(C)[C@H]3CC[C@]12C.CCC(=O)O[C@H]1CC[C@H]2[C@@H]3CCC4=CC(=O)CC[C@]4(C)[C@H]3CC[C@]12C (stereo partly specified) |  |  |  |  |  |  | Weight (Rattus norvegicus [13]): 20.5 (mg of prostate) (100g of body weight)-1; inhibition in vivo at 1 mg/kg (Rattus norvegicus [14]): 76%
